Consider 14 molecules from article PMC6559718 (Journal of biomolecular screening, 2016).

Broadly, the IC50 is the concentration at which inhibition is half-maximal.

The target in data set [1] is T1, human ANT2 (Homo sapiens, UniProt P05141).
T1 sequence (P05141 1-298): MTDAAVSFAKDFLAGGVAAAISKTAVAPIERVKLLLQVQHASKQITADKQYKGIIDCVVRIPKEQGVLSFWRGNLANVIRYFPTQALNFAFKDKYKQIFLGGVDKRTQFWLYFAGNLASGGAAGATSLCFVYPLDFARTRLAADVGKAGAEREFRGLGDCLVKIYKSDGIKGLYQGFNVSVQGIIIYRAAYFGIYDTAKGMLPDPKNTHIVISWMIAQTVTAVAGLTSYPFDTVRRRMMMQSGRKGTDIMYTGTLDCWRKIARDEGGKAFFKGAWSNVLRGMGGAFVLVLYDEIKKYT
Kind of data set: ADP/ATP exchange with isolated yeast mitochondria expressing hANT2. The class given is biochemical. To be noted: 10 μM, isolated yeast mitochondria, hANT2 (Fig. 2B left).

In data set [2] the test system is four hANT yeast strains. Kind of data set: Yeast growth assay in YPEG medium, the four hANT yeast strains. The class given is cell-based, Saccharomyces cerevisiae. To be noted: hANT1, -2, -3 or -4 yeast strains, BKA final 50 μM.
Data set [3] has as its system four hANT yeast strains.
Another data set has as its system HCT116 cells. The data set can be described thus: Oxygen consumption rate in HCT116 cells. Conditions: after ADP addition, leelamine 50 pM as printed. The data set is classed as cell-based, human. An outline of the steps: (§1)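 Cells were kept in RPMI1640 with 10% FBS, plated at 20,000/well, and incubated overnight at 37 °C in 5% CO2. Before the assay, medium was replaced with MAS buffer (mannitol/sucrose/KH2PO4/MgCl2/HEPES/EGTA, 0.2% fatty-acid-free BSA, pH 7.4) plus 10 mM pyruvate and […]. Sequential injections were atpenin A5, 3.5 mM ADP, plasma membrane permeabilizer, then test compound or cATR control. OCR was read on an extracellular flux analyzer.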

Another data set concerns MiaPaCa-2 cells. Kind of data set: Oxygen consumption rate in MiaPaCa-2 cells. The class given is cell-based, human. To be noted: after ADP addition, leelamine 50 pM as printed. A digest of the protocol:
as §1

Data set [4] deals with T1, human ANT2. The data set can be described thus: ADP/ATP exchange with Lactococcus lactis expressing hANT2. The class given is biochemical. Conditions: for IC50: read-out: L. lactis hANT2 IC50, [3H]ADP uptake, ADP/ATP exchange, mean ± SEM.
A further data set deals with T2, human ANT1 (Homo sapiens, UniProt P12235).
T2 sequence (P12235 1-298): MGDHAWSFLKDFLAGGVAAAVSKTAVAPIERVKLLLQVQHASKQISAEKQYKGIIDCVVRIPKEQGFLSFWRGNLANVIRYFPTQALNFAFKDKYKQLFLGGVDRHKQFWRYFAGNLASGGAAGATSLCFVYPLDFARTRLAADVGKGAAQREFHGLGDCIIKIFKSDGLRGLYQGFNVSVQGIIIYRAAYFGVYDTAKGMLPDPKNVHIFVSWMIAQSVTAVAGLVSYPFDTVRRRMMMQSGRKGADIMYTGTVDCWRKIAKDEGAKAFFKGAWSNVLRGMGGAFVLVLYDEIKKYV
Kind of data set: ADP/ATP exchange with Lactococcus lactis expressing hANT1. To be noted: for IC50: read-out: L. lactis hANT1 IC50, [3H]ADP uptake, ADP/ATP exchange, mean ± SEM. The data set is classed as biochemical.

Another data set deals with T3, human ANT3 (Homo sapiens, UniProt P12236).
T3 sequence (P12236 1-298): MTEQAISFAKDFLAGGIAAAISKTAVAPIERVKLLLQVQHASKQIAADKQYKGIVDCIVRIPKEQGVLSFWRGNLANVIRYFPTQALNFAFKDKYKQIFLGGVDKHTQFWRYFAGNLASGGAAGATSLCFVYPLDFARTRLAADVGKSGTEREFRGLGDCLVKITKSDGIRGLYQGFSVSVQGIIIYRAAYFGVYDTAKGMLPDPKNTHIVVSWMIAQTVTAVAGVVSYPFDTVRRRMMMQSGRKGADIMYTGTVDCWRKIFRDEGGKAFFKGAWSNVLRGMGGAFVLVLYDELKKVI
Kind of data set: ADP/ATP exchange with Lactococcus lactis expressing hANT3. The class given is biochemical. To be noted: for IC50: read-out: L. lactis hANT3 IC50, [3H]ADP uptake, ADP/ATP exchange, mean ± SEM.

The test system of data set [5] is human ANT isoforms. Kind of data set: ADP/ATP exchange in L. lactis, human ANT isoforms. The class given is biochemical. Conditions: single-concentration test of compounds selected from the yeast growth assay.
Data set [6] has as its system yeast strain expressing hANT4. Kind of data set: microbe, parasite or virus in culture. The class given is cell-based. To be noted: Saccharomyces cerevisiae, read-out: Activity hANT4 IC50.
The test system of data set [7] is yeast strain expressing hANT2. The data set can be described thus: microbe, parasite or virus in culture. To be noted: Saccharomyces cerevisiae, read-out: Activity hANT2 IC50. The data set is classed as cell-based.
Data set [8] relates to yeast strain expressing hANT3. The data set can be described thus: microbe, parasite or virus in culture. The class given is cell-based. Conditions: Saccharomyces cerevisiae, read-out: Activity hANT3 IC50.
The subject of data set [9] is yeast strain expressing hANT1. Kind of data set: microbe, parasite or virus in culture. Conditions: Saccharomyces cerevisiae, read-out: Activity hANT1 IC50. The data set is classed as cell-based.
Data set [10] relates to human ANT isoforms. The data set can be described thus: ADP/ATP exchange in isolated yeast mitochondria, human ANT isoforms. The data set is classed as biochemical.
The nature of data set [11]: in vitro. To be noted: Saccharomyces cerevisiae.
Data set [12] is described as follows: in vitro. Conditions: Saccharomyces cerevisiae. The source holds these as a separate data set.
Data set [13] can be described thus: in vitro. To be noted: Saccharomyces cerevisiae. The source holds these as a separate data set.
Data set [14] is described as follows: in vitro. Conditions: Saccharomyces cerevisiae. The source holds these as a separate data set.

For `C=C1[C@@H]2CC[C@H]3[C@]4(C)C[C@H](O[C@@H]5O[C@H](CO)[C@@H](OS(=O)(=O)O)[C@H](OS(=O)(=O)O)[C@H]5OC(=O)CC(C)C)C[C@@H](C(=O)O)[C@H]4CC[C@]3(C2)[C@H]1O` [ATR, atractyloside], the “ADP/ATP exchange activity / ADP uptake” value on human ANT2 [1] was “completely inhibited”.

As for `CCCCc1oc2ccccc2c1C(=O)c1cc(I)c(OCCN(CC)CC)c(I)c1` [Amiodarone], the “activity in LOPAC pilot screen” value with four hANT yeast strains [2] is “identified as a hit”. The “cytotoxic effect in glucose-containing medium” value in the data set with four hANT yeast strains [3] is listed as “exhibited cytotoxic effect in certain strains”.

Turning to `CO[C@H](C/C=C\C=C\CC/C=C/C[C@H](C)/C=C/C(=C\C(=O)O)CC(=O)O)/C(C)=C\C=C(/C)C(=O)O` [BKA, bongkrekic acid], the “activity in LOPAC pilot screen” value with four hANT yeast strains [2] is on record as “weakly active”. Further, the “ADP/ATP exchange activity / ADP uptake” value on human ANT2 [1] was “completely inhibited”.

For `O=C(O)c1ccc2cc(-c3ccc(O)c(C45CC6CC(CC(C6)C4)C5)c3)ccc2c1` [CD437], the “oxygen consumption rate (OCR)” value in the data set with HCT116 cells was “inhibited OCR”; in the data set with MiaPaCa-2 cells it was “Neither CD437 nor closantel produced an appreciable level of reduction of OCR”. Also, the “selectivity for hANT2 over hANT3” value at human ANT2 [4] (L. lactis assay) is on record as ~ 3 fold. For the same molecule, the concentration for half-maximal inhibition (IC50) at human ANT2 [4] was 36 ± 6.3 µM; on human ANT1 it was 54 ± 9 µM; at human ANT3, 94 ± 19 µM. In addition, the “inhibition of [3H]ADP uptake by L. lactis” value (“inhibition of [3H]ADP uptake” below) in the data set with human ANT isoforms [5] was “inhibited”. The “cytotoxic effect in glucose-containing medium” value with four hANT yeast strains [3] was “exhibited cytotoxic effect in certain strains”.

On to `N#CC(C#N)=NNc1ccc(OC(F)(F)F)cc1` [FCCP, carbonyl cyanide-4-(trifluoromethoxy) phenylhydrazone], for which, at human ANT2 [4] (10 μM, L. lactis expressing hANT2 (Fig. 2B right)), the “[3H]ADP uptake in L. lactis” value was “inactive”.

Consider `O=C(Nc1cc(C(F)(F)F)cc(C(F)(F)F)c1)c1cc(Cl)ccc1O` [IMD 0354], for which the IC50 in data set [6] amounted to 0.85 ± 0.07 µM; in data set [7], 0.45 ± 0.1 µM; in [8], 0.52 ± 0.08 µM; in [9], 0.58 ± 0.1 µM.

Take `CC(C)c1ccc2c(c1)CC[C@H]1[C@](C)(CN)CCC[C@]21C` [Leelamine]: the results for the “oxygen consumption rate (OCR)” value in the data set on HCT116 cells and in the data set on MiaPaCa-2 cells were “decreased the OCR to a similar extent as cATR” and “decreased OCR”, respectively. The “effect on hANT activity in mitochondrial assays” value with human ANT isoforms [10] (100 μM, all isoforms) is “inhibited hANT activity”. The “effect on translocase activity in mitochondria” value in the data set with human ANT isoforms [10] (10 and 30 μM, hANT4, hANT3 and particularly hANT2 strains) is reported as “increased translocase activity”. Further, the “effect on translocase activity in L. lactis expressing hANT2” value at human ANT2 [4] (Fig. 3C) was “increased translocase activity”. For the same molecule, the IC50 at human ANT2 [4] is greater than 100 µM; on human ANT1 it was greater than 100 µM; on human ANT3 it was 47 ± 11 µM. The “effect on translocase activity in L. lactis expressing hANT1” value at human ANT1 (Fig. 3C) is recorded as “increased translocase activity”. For the same molecule, the “effect on translocase activity in L. lactis expressing hANT3” value on human ANT3 (Fig. 3C) is “inhibited the activity”. For the same molecule, the “inhibition of [3H]ADP uptake” value with human ANT isoforms [5] is “inhibited”.

Consider `CN(C)c1ccc(O)c2c1C[C@H]1C[C@H]3[C@H](N(C)C)C(O)=C(C(N)=O)C(=O)[C@@]3(O)C(O)=C1C2=O` [Minocycline], for which the IC50 (in “in vitro [11]”; in data set [6]; in data set [7]; in the data set “in vitro [12]”; in data set [8]; in data set [9]) was greater than 100 µM in each case. Besides, the concentration for half-maximal inhibition (IC50) in “in vitro [13]” and in “in vitro [14]” was greater than 100 µM in each case. The “inhibition of exchange activity in the mitochondrial assay” value in the data set on human ANT isoforms [10] (30 μM, in at least one yeast strain (Suppl. Table S1)) was “strong inhibition”. For the same molecule, in the data set with human ANT isoforms [5], the “inhibition of [3H]ADP uptake” value is “completely inactive”.

Turning to `C[C@@H]1C[C@H]2CC[C@H](O2)[C@H](C)C(=O)O[C@@H](C)C[C@@H]2CC[C@@H](O2)[C@@H](C)C(=O)O[C@H](C)C[C@H]2CC[C@H](O2)[C@H](C)C(=O)O[C@@H](C)C[C@@H]2CC[C@@H](O2)[C@@H](C)C(=O)O1` [Nonactin], the IC50 in “in vitro [11]” is greater than 100 µM; in [6], 3.3 ± 0.4 µM; in data set [7] it was 3.3 ± 1.1 µM; in “in vitro [12]”, greater than 100 µM; in [8] it was 4.7 ± 1.5 µM; in data set [9], 4.4 ± 1.3 µM. Further, the IC50 in the data set “in vitro [13]” and in the data set “in vitro [14]” was greater than 100 µM in each case.

For `CC(C)(C)c1cc(C=C(C#N)C#N)cc(C(C)(C)C)c1O` [Tyrphostin A9], the IC50 is greater than 100 µM in “in vitro [11]”; 13 ± 4 µM in data set [6]; 35 ± 15 µM in data set [7]; greater than 100 µM in the data set “in vitro [12]”; 24 ± 10 µM in data set [8]; 42 ± 20 µM in data set [9]. For the same molecule, the 50% inhibitory concentration (IC50) in “in vitro [13]” and in the data set “in vitro [14]” was greater than 100 µM each time.

Consider `C=C1[C@@H]2CC[C@H]3[C@]4(C)C[C@H](O[C@@H]5O[C@H](CO)[C@@H](OS(=O)(=O)O)[C@H](OS(=O)(=O)O)[C@H]5OC(=O)CC(C)C)CC(C(=O)O)(C(=O)O)[C@H]4CC[C@]3(C2)[C@H]1O` [cATR, carboxyatractyloside], for which the “oxygen consumption rate (OCR)” value in the data set with HCT116 cells and in the data set with MiaPaCa-2 cells was “decreased OCR” in each case. Also, the values for the half-maximal inhibitory concentration (IC50) on human ANT2 [4], on human ANT1 and on human ANT3 were 0.0017 ± 0.0004 µM, 0.0024 ± 0.0005 µM and 0.0023 ± 0.0007 µM, respectively. At human ANT2 [1], the “ADP/ATP exchange activity / ADP uptake” value is given as “completely inhibited”.

In the case of `COc1ccc2c(c[n+](C)c3c4cc5c(cc4ccc23)OCO5)c1OC` [chelerythrine], at human ANT2 [1], the “ADP/ATP exchange activity / ADP uptake” value was “reduced ADP uptake”.

As to `O=C(O)c1nn(Cc2ccc(Cl)cc2Cl)c2ccccc12` [lonidamine], the “ADP/ATP exchange activity / ADP uptake” value at human ANT2 [1] is listed as “reduced ADP uptake”.

Consider antimycin, for which the “ADP/ATP exchange activity / ADP uptake” value on human ANT2 [1] is listed as “reduced ADP uptake”.
